Bioassay records as filed in PubChem BioAssay.
A selection: hits, their analogues and other compounds. The true share with any hit is near 2.2%.
Exocytosis inh = lytic granule exocytosis inhibition. TALL-104 LAMP-1 surface exposure, flow cytometry; cells stimulated with thapsigargin and PMA. inhibition, % at 10 µM. actives 0.66% (n = 360,000). AID 651702;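 active = inhibition above about 55%, limit read from the data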
ASAP1 GAP inh = ASAP1 ArfGAP inhibition | Q9ULH1 | ASAP1-stimulated ARF1 GTP hydrolysis, GDP FP detection | inhibition, % at 16.5 µM | actives 0.19% (n = 360,000) | AID 624377; in the data active = inhibition above about 25%;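 also: 0% = vehicle with enzyme and substrate and 100% = no enzyme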
CendR NRP1 mod = modulators of CendR peptide binding to human neuropilin-1 | AID 602438 | actives 0.85% (n = 360,000) | inhibition, % at 25 µM | FAM-RPARPAR peptide binding to NRP-1, fluorescence polarization | O14786;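 active = inhibition or corrected inhibition above about 18%, plus a signal ratio from 0.5 to 1.5, limit read from the data, passing the limit was not always enough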
Target sequence (O14786 whole entry, looked up): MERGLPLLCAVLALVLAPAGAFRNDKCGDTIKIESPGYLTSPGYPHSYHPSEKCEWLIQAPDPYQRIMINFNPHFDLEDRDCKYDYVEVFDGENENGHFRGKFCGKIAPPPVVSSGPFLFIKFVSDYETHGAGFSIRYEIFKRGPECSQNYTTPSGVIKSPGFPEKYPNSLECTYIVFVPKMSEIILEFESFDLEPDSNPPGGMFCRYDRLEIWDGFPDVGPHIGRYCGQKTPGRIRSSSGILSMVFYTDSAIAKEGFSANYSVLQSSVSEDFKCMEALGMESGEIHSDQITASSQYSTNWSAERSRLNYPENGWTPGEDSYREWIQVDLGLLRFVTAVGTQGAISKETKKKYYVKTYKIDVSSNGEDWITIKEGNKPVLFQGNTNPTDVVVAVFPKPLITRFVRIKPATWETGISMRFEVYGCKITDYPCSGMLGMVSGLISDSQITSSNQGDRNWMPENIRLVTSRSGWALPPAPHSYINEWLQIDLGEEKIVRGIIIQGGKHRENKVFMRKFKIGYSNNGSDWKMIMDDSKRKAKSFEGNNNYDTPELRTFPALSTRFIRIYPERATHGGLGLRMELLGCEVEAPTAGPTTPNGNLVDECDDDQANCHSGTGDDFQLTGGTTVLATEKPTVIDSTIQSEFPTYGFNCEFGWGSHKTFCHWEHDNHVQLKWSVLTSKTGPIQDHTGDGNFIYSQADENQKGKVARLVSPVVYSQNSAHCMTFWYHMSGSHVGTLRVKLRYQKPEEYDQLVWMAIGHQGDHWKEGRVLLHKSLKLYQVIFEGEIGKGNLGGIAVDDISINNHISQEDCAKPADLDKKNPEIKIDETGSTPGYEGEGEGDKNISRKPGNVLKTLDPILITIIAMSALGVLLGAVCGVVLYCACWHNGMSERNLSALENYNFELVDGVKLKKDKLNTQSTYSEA
V-ATPase pH = alters yeast V-ATPase proton transport; S. cerevisiae, pHLuorin cytosolic pH fluorescence; response, % at 10 µM; actives 0.37% (n = 350,000); AID 504577; in the data active = response mostly above about 7.3%, no sharp cut-off; inactive = mostly below about 5.4%; also: actives read high
ARFGAP1 inh = rat ARFGAP1 inhibition | inhibition, % at 16.5 µM | AID 651572 | actives 0.26% (n = 360,000) | Arfgap1-stimulated ARF1 GTP hydrolysis, GDP FP detection | Q62848;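 active = inhibition above a per-plate limit, mean inhibition of low control wells plus 3 SD, cut at about 25% in these data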;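 also: 0% = DMSO wells with enzyme and 100% = wells lacking Arfgap1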
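Material: rat Arfgap1 catalytic domain, aa 1-136; also added: human ARF1(Δ1-17)-GTP substrate; compound dosing: one concentration, 16.5 µM, DMSO 1.26%; incubation: GTP hydrolysis reaction 2 h at 25 °C; measured by: Tracer-displacement fluorescence polarization with EDTA stop, 620/688 nm; evaluation: % inhibition from polarization; repeats: one replicate per compound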
* = called active by the depositor.

How did O=C(COc1ccc(Cl)cc1Br)N1CCN(c2ccccc2)CC1 do in these assays?
Exocytosis inh: -0.9; ASAP1 GAP inh: -6.3; CendR NRP1 mod: 33.9*; V-ATPase pH: -0.1; ARFGAP1 inh: 7.9

Results for Cn1nc(-c2ccccn2)nc2c(=O)n(C)c(=O)nc1-2 ?
Exocytosis inh: 31.4; ASAP1 GAP inh: -0.9; CendR NRP1 mod: 28.2*; V-ATPase pH: 4.5; ARFGAP1 inh: -5.7

What do the screens show for `O=C(CCN1CCCC1Cc1ccccc1)c1ccc2c(c1)OCCO2` (configuration not stated)?
Exocytosis inh: 100.2*; ASAP1 GAP inh: 1.0; CendR NRP1 mod: 3.1; V-ATPase pH: -1.8; ARFGAP1 inh: 0.3

How did COc1ccc(/C=C2\SC(=S)N(N3C(=O)CCC3=O)C2=O)cc1O do in these assays?
Exocytosis inh: 3.9; ASAP1 GAP inh: 0.2; CendR NRP1 mod: 36.4*; V-ATPase pH: -3.6; ARFGAP1 inh: -0.7

Results for OCCCCc1nccc2c1[nH]c1ccccc12 ?
Exocytosis inh: -6.5; ASAP1 GAP inh: 5.6; CendR NRP1 mod: -3.4; V-ATPase pH: 1.6; ARFGAP1 inh: 6.0

Results for COC(=O)c1ccc(NC(=O)COC(=O)C2CCC2)cc1 ?
Exocytosis inh: -7.5; ASAP1 GAP inh: -3.0; CendR NRP1 mod: 1.7; V-ATPase pH: -1.6; ARFGAP1 inh: 10.5

What do the screens show for `CC(C)C[C@H](NC(=O)c1ccccc1)C(=O)N1CCC[C@H]1C(=O)NCc1ccccc1`?
ASAP1 GAP inh: 2.0; ARFGAP1 inh: -1.3

What do the screens show for `C/C(=N\NC(=O)C1CCCC1)c1ccc(C(C)C)cc1`?
Exocytosis inh: -0.9; ASAP1 GAP inh: -5.3; CendR NRP1 mod: 26.8*; V-ATPase pH: -4.5; ARFGAP1 inh: 3.9

Results for CCOC(=O)CN1C(=O)CC(c2ccccc2)C1=O (configuration not stated) ?
Exocytosis inh: -10.0; ASAP1 GAP inh: -3.8; CendR NRP1 mod: 11.4; V-ATPase pH: -1.1; ARFGAP1 inh: 6.0

How did COc1ccc(S(=O)(=O)N(C)CC(=O)N2CCCCC2)cc1Cl do in these assays?
Exocytosis inh: 6.5; ASAP1 GAP inh: 8.2; CendR NRP1 mod: 26.9*; V-ATPase pH: 2.4; ARFGAP1 inh: -2.2

What do the screens show for `COc1ccc(C(=O)c2[nH]c(N)c(C(=O)c3c[nH]c4ccccc34)c2-c2ccc(F)c(OC)c2)cc1`?
ASAP1 GAP inh: -1.2; ARFGAP1 inh: 14.4

How did COc1ccc(S(=O)(=O)N2CCCC(C(=O)N3CCOCC3)C2)cc1C (configuration not stated) do in these assays?
Exocytosis inh: -0.5; ASAP1 GAP inh: -2.1; CendR NRP1 mod: 33.7*; V-ATPase pH: 5.7; ARFGAP1 inh: 10.2

How did O=C(N/N=C/c1ccc2c(c1)OCO2)c1cccc2ccccc12 do in these assays?
Exocytosis inh: -5.2; ASAP1 GAP inh: -1.0; CendR NRP1 mod: 29.9*; V-ATPase pH: -0.1; ARFGAP1 inh: 6.2

Results for COC(=O)CCC(=O)OC1(C)C(=O)C=C2C=C3CCCN3C=C2C1=O (configuration not stated) ?
Exocytosis inh: -4.7; ASAP1 GAP inh: -8.5; CendR NRP1 mod: 40.7*; V-ATPase pH: -6.8; ARFGAP1 inh: 4.3

How did CC(=O)N(C1=C(Cl)C(=O)c2ccccc2C1=O)C1CCCCC1 do in these assays?
Exocytosis inh: 89.9*; ASAP1 GAP inh: 10.1; CendR NRP1 mod: 23.4; V-ATPase pH: 140.8*; ARFGAP1 inh: 8.7

How did CCc1noc(C)c1C(=O)N1CCN(S(=O)(=O)c2ccc(Cl)s2)CC1 do in these assays?
Exocytosis inh: -1.2; ASAP1 GAP inh: 21.7; CendR NRP1 mod: 2.5; V-ATPase pH: -4.5; ARFGAP1 inh: -3.5

What do the screens show for `C#CCOCCOCCOCCNc1nc(N2CCN(C(=O)[C@H](Cc3ccc(O)cc3)n3cc([C@@H](N)C(C)CC)nn3)CC2)nc(N2CCN(C(=O)[C@H](CCCCN)n3cc([C@@H](N)CO)nn3)CC2)n1` (some centres not stated)?
Exocytosis inh: 0.6; CendR NRP1 mod: -3.5; V-ATPase pH: 1.8

What do the screens show for `C=CCNC(=O)c1cnn(-c2ccccc2)c1-c1ccccc1`?
Exocytosis inh: 5.4; ASAP1 GAP inh: -1.8; CendR NRP1 mod: 25.6*; V-ATPase pH: 2.4; ARFGAP1 inh: 10.2

Results for CCC1CCCCN1CCCNC(=O)C1CCCN(S(=O)(=O)N2CC(C)CC(C)C2)C1 (configuration not stated) ?
Exocytosis inh: 0.7; ASAP1 GAP inh: 6.7; CendR NRP1 mod: 27.3*; V-ATPase pH: 2.0; ARFGAP1 inh: -6.3

Results for Cc1ccccc1-n1sc2cc(F)ccc2c1=O ?
Exocytosis inh: 70.7*; ASAP1 GAP inh: -2.5; CendR NRP1 mod: -3.8; V-ATPase pH: 3.5; ARFGAP1 inh: -7.3

Results for Cn1c(CNC(=O)c2ccc(Cl)cc2)nnc1SCC(=O)Nc1sc2c(c1C#N)CCCC2 ?
Exocytosis inh: 4.3; ASAP1 GAP inh: -5.8; CendR NRP1 mod: -0.1; V-ATPase pH: 0.8; ARFGAP1 inh: -11.5

Results for CCCc1nnc(SCc2ccc(C(=O)OC)o2)n1N ?
Exocytosis inh: 6.4; ASAP1 GAP inh: -3.3; CendR NRP1 mod: -8.4; V-ATPase pH: -2.4; ARFGAP1 inh: 1.2

Results for O=C(NCc1ccco1)C(c1ccco1)N(C(=O)Cn1nnc2ccccc21)c1ccc2c(c1)CCC2 (configuration not stated) ?
Exocytosis inh: -0.2; ASAP1 GAP inh: 3.3; CendR NRP1 mod: 19.1*; V-ATPase pH: -0.5; ARFGAP1 inh: -9.3

Results for CCCCCCCCN1C(=O)[C@@H](CC(=O)NCCCCc2ccccc2)C[C@@]2(C(=O)OC)C1=C[C@H](C1CCCC1)O[C@@H]2C ?
ASAP1 GAP inh: -15.8; ARFGAP1 inh: -14.1

Results for O=C(NCc1cccnc1)/C(=C\c1ccc(-c2ccc(Cl)c(Cl)c2)o1)S(=O)(=O)c1ccccc1 ?
Exocytosis inh: 100.7*; ASAP1 GAP inh: 12.9; CendR NRP1 mod: -10.7; V-ATPase pH: -3.8; ARFGAP1 inh: -10.1

Results for COC/C=C/C1=CC2=CC(=O)C(C)(OC(=O)c3cnc4ccccc4n3)C(=O)C2=CN1CC1CC1 (configuration not stated) ?
Exocytosis inh: 0.3; CendR NRP1 mod: 29.3*; V-ATPase pH: -3.9

What do the screens show for `O=C1Nc2ccccc2-c2nnnn2C1N1CCC(Cc2ccccc2)CC1` (configuration not stated)?
Exocytosis inh: 6.0; ASAP1 GAP inh: -7.1; CendR NRP1 mod: 16.5; ARFGAP1 inh: -6.2

What do the screens show for `Cc1cc(Br)cn2c(Cc3ccccc3)c(-c3ccco3)nc12`?
Exocytosis inh: 14.7; ASAP1 GAP inh: -1.6; CendR NRP1 mod: -0.8; ARFGAP1 inh: -5.2

Results for CC1Oc2ccccc2N(CC(=O)N2CCCC2)C1=O (configuration not stated) ?
Exocytosis inh: -1.5; ASAP1 GAP inh: -11.6; CendR NRP1 mod: -3.5; V-ATPase pH: 14.4*; ARFGAP1 inh: 1.0

Results for CN1CCN(CCCNC(=O)c2ccc(/C=C3/Sc4ccccc4N(Cc4cccc(Cl)c4)C3=O)cc2)CC1 ?
Exocytosis inh: 75.4*; ASAP1 GAP inh: 9.3; CendR NRP1 mod: 1.4; V-ATPase pH: -2.1; ARFGAP1 inh: -3.1

What do the screens show for `COc1ccc(N2CCN(c3cc(C)c4ccccc4n3)CC2)cc1`?
Exocytosis inh: -2.3; ASAP1 GAP inh: 1.9; CendR NRP1 mod: 4.4; V-ATPase pH: -3.1; ARFGAP1 inh: 0.1

What do the screens show for `CN(C(=O)CSc1nnc(-c2ccc(Cl)cc2)n1C)C1CCS(=O)(=O)C1` (configuration not stated)?
Exocytosis inh: -7.0; ASAP1 GAP inh: -4.4; CendR NRP1 mod: -1.0; V-ATPase pH: 1.3; ARFGAP1 inh: -5.3

Results for COc1ccc(CCNC(=O)c2ccc(Cl)c(S(=O)(=O)N(C)c3ccccc3)c2)cc1 ?
Exocytosis inh: 13.8; ASAP1 GAP inh: 1.2; CendR NRP1 mod: 23.0*; V-ATPase pH: -0.3; ARFGAP1 inh: 10.6
